bIAP inhibitor: intestinal alkaline phosphatase (bovine) inhibition; purified bovine IAP, CDP-star luminescence, 30 min; 190,000 tested, under 10 active; inhibition, % at 20 µM;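 active = over 50% inhibition of intestinal alkaline phosphatase at 20 µM in the single-dose screen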
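Assay system – bovine IAP enzyme · Quantity – bovine IAP at 1/65,000,000 final dilution · Detection – CDP-star luminescence signal · Times – 30 min reaction at room temperature · Also added – CDP-star substrate at 30 µM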
hIAP inh: human IAP inhibition. P09923. purified IAP, CDP-Star luminescence, 30 min. inhibition, % at 10 µM. 330,000 compounds, 0.12% hits. AID 2544;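 active = inhibition reaching a set limit with compound at 10 µM in the primary screen, cut at about 35% in these data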
Target sequence (P09923 whole entry, looked up): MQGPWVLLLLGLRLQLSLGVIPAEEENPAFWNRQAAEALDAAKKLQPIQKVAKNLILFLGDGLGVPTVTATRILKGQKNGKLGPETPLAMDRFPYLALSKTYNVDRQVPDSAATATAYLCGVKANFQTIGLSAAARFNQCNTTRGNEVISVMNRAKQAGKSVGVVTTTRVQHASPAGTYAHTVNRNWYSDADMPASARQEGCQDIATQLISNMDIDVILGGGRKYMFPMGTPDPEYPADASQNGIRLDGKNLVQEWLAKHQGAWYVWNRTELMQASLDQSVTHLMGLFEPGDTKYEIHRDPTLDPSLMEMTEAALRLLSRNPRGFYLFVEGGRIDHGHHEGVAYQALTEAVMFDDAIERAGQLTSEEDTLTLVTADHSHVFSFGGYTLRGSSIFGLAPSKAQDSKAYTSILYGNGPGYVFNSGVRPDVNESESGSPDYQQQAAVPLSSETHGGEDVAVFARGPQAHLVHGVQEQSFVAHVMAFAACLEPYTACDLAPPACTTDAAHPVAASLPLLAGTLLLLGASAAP
mIAP inh: blocks mouse intestinal alkaline phosphatase; purified mouse IAP, CDP-Star luminescence, 30 min; inhibition, % at 10 µM; 330,000 compounds, 0.2% hits; AID 2806;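 active = inhibition of at least 40% at 10 µM in the primary screen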
mIAP act: increases mouse intestinal alkaline phosphatase activity | muIAP, CDP-Star luminescence, 30 min; stronger effect = higher value; 1 = vehicle-only enzyme signal, 0 = enzyme-free wells | AID 2805 | activation factor at 10 µM | 330,000 compounds, 0.24% hits;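 active = activation factor of at least 2 at 20 µM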
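System: Mouse IAP enzyme | Also added: CDP-Star substrate | Dosing: Compounds dispensed in DMSO | Schedule: 30 min enzyme-substrate-compound incubation at room temperature | Technique: Chemiluminescence readout | Control set: DMSO-only wells and no-enzyme negative control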
hIAP activ: increases human intestinal alkaline phosphatase activity | purified human IAP, CDP-Star luminescence, 30 min; stronger effect = higher value; 1 = vehicle-only enzyme, 0 = enzyme-free background | activation factor at 10 µM | 330,000 compounds, 0.16% hits | AID 2524;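 active = activation factor of the enzyme at least 2-fold when tested at 20 µM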
bIAP act: increases bovine intestinal alkaline phosphatase activity; purified bovine IAP, CDP-star luminescence, 30 min; stronger effect = higher value; fold of DMSO-control signal, blank-subtracted; activation factor at 20 µM; 200,000 compounds, 0.17% hits; AID 1016;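 active = activation factor of 2 or more at 20 µM, a signal rise over negative controls twice the positive control's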
Hits are given with their value; - = inactive; . = not tested or not shown. In the library only some 0.77% were active in any assay of this set; here they are far more common.

SMILES | bIAP inhibitor | hIAP inh | mIAP inh | mIAP act | hIAP activ | bIAP act
Cc1ccc(NC(=O)CSc2nc3ccccc3c(=O)n2CCCN2CCCCC2)cc1C | - | - | - | - | - | 2.4
COC(=O)c1ccc(NC(=O)CN2CCN(CCO)CC2)cc1 | . | - | - | - | - | .
O=C(NC1CC2CCC(C1)N2Cc1nnnn1Cc1ccco1)NC12CC3CC(CC(C3)C1)C2 (configuration not stated) | - | - | - | - | - | 3.4
O=C(COc1cccc(Cl)c1)Nc1ccccc1N1CCCCC1 | . | - | - | - | - | .
CCOC(=O)c1ccc(NC(=S)NCCc2ccccc2F)cc1 | - | - | - | 2.2 | - | -
CC(C)(C)NC(=O)C(c1ccc(F)cc1)N(Cc1ccccc1Cl)C(=O)c1ccn[nH]1 (configuration not stated) | - | - | - | - | - | 2.1
CCN(CC)c1ccc(C(=O)NNC(=O)C2CSC3(C)CCC(=O)N23)cc1 (configuration not stated) | . | - | - | - | - | .
COc1ccc(Cn2c(C)c(C)c(C#N)c2NC(=O)Nc2cccc(C)c2)cc1 | - | - | - | 2.2 | - | -
Cc1ccc(NC(=S)NCCC2=CCCCC2)cc1 | - | - | - | - | - | -
COc1cc(CNCc2ccccn2)ccc1OCC(N)=O | - | - | - | - | - | -
Cc1[nH]c2ccc(-c3nnc(SCC(=O)c4ccc(F)cc4)o3)cc2c1C | - | - | 57 | - | - | -
O=C(NCC(c1ccc(F)cc1)N1CCOCC1)c1nn(-c2ccccc2)c(=O)c2ccccc12 (configuration not stated) | . | - | - | - | - | .
CCN(CC)S(=O)(=O)c1cccc(NC(=O)CN2C(=O)NC3(CCOc4ccccc43)C2=O)c1 (configuration not stated) | . | - | - | - | - | .
C[C@H](CO)N1C[C@H](C)[C@H](CN(C)Cc2ccccc2)Oc2ccc(NC(=O)Nc3ccc(F)cc3)cc2C1=O | . | - | - | 2.2 | - | .
COc1ccc(C[C@H]2CN3C(=NC[C@H]3Cc3ccccc3)N2CCNC(=O)CCC2CCCCC2)cc1 | - | - | - | - | - | 2.4
NC(=O)Cc1ccc(C(=O)CSc2nnc(-c3ccncc3)n2C2CC2)s1 | . | - | - | - | - | .
Cc1c(CCOC(=O)C23CC4CC(CC(C)(C4)C2)C3)sc[n+]1Cc1ccccc1 | - | - | 43 | - | - | -
Cc1cccc(NC(=S)NC(=O)/C=C/c2ccco2)c1 | - | - | - | - | - | -
O=C(Nc1ccc(Cl)c(Cl)c1)Nc1nc(-c2ccccc2)cs1 | - | - | - | 2.11 | - | -
OC[C@@H]1[C@@H](c2ccccc2)C(c2ccc(F)cc2)=NN1c1ccccc1 | . | . | - | - | . | .
CCc1ccc(C(C)NC(=S)NCc2ccc(F)cc2)cc1 (configuration not stated) | . | - | - | 2.1 | - | .
CCSc1nc2c(c(=O)[nH]c(=O)n2C)n1C/C=C(/C)Cl | - | - | - | - | - | -
O=S(=O)(c1ccc(N2CCC(c3ccc(Cl)cc3)=N2)cc1)N(CCO)CCO | - | - | - | 2.2 | - | 2.7
C/C(CC(=O)NC(C)C)=N\NC(=O)COc1cc(C)c(Br)cc1Br | - | - | - | - | - | 2.6
Fc1cccc(NC(=S)NCc2ccc(Cl)cc2)c1 | - | - | - | 2.5 | - | -
SMILES | bIAP inhibitor | hIAP inh | mIAP inh | mIAP act | hIAP activ | bIAP act
COc1ccc(CNC(=O)C(C)n2ccc3cc(S(=O)(=O)N4CCCCCC4)ccc32)cc1 (configuration not stated) | . | - | - | 2.07 | - | .
O=C(c1ccccc1)N1CCN(C(=O)c2ccc3c(c2)OCCO3)CC1 | - | - | - | - | - | -
O=S(=O)(Nc1ccc2c(c1)OCCO2)c1cccs1 | - | - | - | - | - | -
CCN1/C(=C/C=C/c2oc3ccc4ccccc4c3[n+]2CC)Oc2ccc3ccccc3c21 | - | 44 | 47 | - | - | -
CCOC(=O)Cn1c(=O)c2c(nc3n2CC(C)CN3Cc2ccccc2)n(C)c1=O (configuration not stated) | . | - | - | - | - | .
CCOC(=O)C1=C(C)NC(C)=C(C(=O)OCC)C1C(=O)OCC(=O)NC1CCCCC1 | . | - | - | - | - | .
CCOc1ccc(OCCC(=O)NNC(=O)c2ccncc2)cc1 | . | - | - | - | - | .
Cn1cccc1/C=C1\SC(=S)N(NC(=O)c2ccccc2O)C1=O | . | - | - | - | - | .
O=S(=O)(Nc1nc2ccccc2nc1NCc1ccco1)c1ccc(Cl)cc1 | - | - | - | - | - | -
CC(C)COc1ccc(CNC(=S)Nc2ccccc2)cc1Cl | . | - | - | 2.5 | - | .
CCCCCCSc1ccc([C@H]2N[C@@](CC(C)C)(C(=O)OC)[C@H]3C(=O)N(C)C(=O)[C@@H]23)cc1OC | . | - | - | - | - | .
Cn1c(/C=N/Nc2nc3ccccc3[nH]2)nc2ccccc21 | - | - | 42 | - | - | -
COc1cc(C2CC(c3cccnc3)=NN2c2ccc(F)cc2)cc(OC)c1OC (configuration not stated) | - | - | - | 2.2 | - | -
C[C@@H](C(=O)Nc1ccc2ccccc2c1)[C@H]1C[C@]1(C)[C@H](NC(=O)OCc1ccccc1)c1ccccc1 | - | - | - | - | - | -
CCOC(=O)c1c(C)[nH]c(C)c1S(=O)(=O)NCc1cc(C)ccc1C | . | - | - | - | - | .
COc1cc(NC(=O)c2ccc3c(c2)OCO3)c2ncccc2c1 | - | - | - | - | - | 11
Cn1ncc2c(NNC(=O)c3ccc(O)cc3)ncnc21 | - | - | - | - | - | -
COc1ccc(OC)c(/C=N/NC(=O)c2[nH]ncc2Br)c1 | . | - | - | - | - | .
Cc1ccc(-n2nc(C)c3c2OC(N)=C(C#N)C3c2ccncc2)cc1 (configuration not stated) | - | - | - | - | - | -
Cc1ccc(C2(C)NC(=O)N(CC(=O)c3ccc(Cl)s3)C2=O)cc1 (configuration not stated) | - | - | - | - | - | 2
CN(C(=O)Cn1nc(C(=O)O)c2ccccc2c1=O)C1CCCCC1 | . | - | - | - | - | .
C[C@H](CO)N1C[C@H](C)[C@@H](CN(C)S(=O)(=O)c2ccccc2)Oc2ccc(NC(=O)Nc3ccc4c(c3)OCO4)cc2C1=O | . | - | - | 2.6 | - | .
CN(C)c1ccc(N2C(=O)CSC2=S)cc1 | - | - | 47 | - | - | -
O=C(C[C@H]1C/C=C\C[C@H](NC(=O)OCC2c3ccccc3-c3ccccc32)C(=O)OC[C@@H]2CCCN2C1=O)NCCO | . | - | - | - | - | .

Screens: PubChem, Sanford-Burnham Center for Chemical Genomics
